ChEMBL document CHEMBL3259550, “Polycyclic propargylamine and acetylene derivatives as multifunctional neuroprotective agents” (Eur J Med Chem, 2014)
Active and inactive are the calls of the source. The calls are words filed in the database; no cut-off is given here.

Assays:
[1] = Antiapoptotic activity against serum deprivation-induced human SK-N-BE(2) cells assessed as viable cells at 10 uM after 36 hrs incubation by DePsipher agent relative to control; assay type: functional
Outline: (§1)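 SK-N-BE(2) neuroblastoma cells grown in F12 with 10% FBS, Pen/Strep and fungizone at 37 °C. At 80% confluency they were serum-deprived for 24 h, then seeded at 1 x 10^6 cells per 2 mL serum-deprived medium containing compound in DMSO (1.25% v/v final). Cells were incubated 36 h, stained with DePsipher dye 20 min at 37 °C and run by flow cytometry (50 000 events; FL-1 green, FL-2 red). % viable = (Q1+Q2)/(Qtotal−Q3) x 100. Tests in triplicate.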

[2] = organism: Papio papio; assay: Inhibition of MAO-B in baboon liver mitochondrial fraction using MMTP substrate at 300 uM
[3] = Antiapoptotic activity against serum deprivation-induced human SK-N-BE(2) cells assessed as improvement in cell health at 1 mM to 10 uM after 36 hrs incubation by DePsipher agent relative to 1.25% DMSO; assay type: functional; outline: as §1
[4] = Antiapoptotic activity against serum deprivation-induced human SK-N-BE(2) cells assessed as apoptotic cells at 1 mM to 10 uM after 36 hrs incubation by DePsipher agent relative to 1.25% DMSO; assay type: functional; outline: as §1
[5] = Antiapoptotic activity against serum deprivation-induced human SK-N-BE(2) cells assessed as improvement in cell health at 1 mM to 10 uM after 36 hrs incubation by DePsipher agent relative to non-induced cells; assay type: functional; outline: as §1

SMILES	Activity [1]	inhibition [2]	Activity [3] [%]	Activity [4] [%]	improvement in cell health [5]
C#CCN	79%	19.9%			
C#CCN(C)[C@H](C)Cc1ccccc1	77%	93.3%			
C#CCN(CC#C)C12CC3CC(CC(C3)C1)C2	68%	14%	9		
C#CCN(Cc1ccccc1)C12CC3CC(CC(C3)C1)C2	70%	20.1%	9		
COCCOC(=O)C1=C(C)NC(C)=C(C(=O)OC(C)C)C1c1cccc([N+](=O)[O-])c1 (stereo not drawn)	inactive				
c1ccc(CNC23OC4C5C6CC(C7C6C4C72)C53)cc1 (stereo not drawn)	67%	14.6%	9		
C#CC12OC3(O)C4C5CC(C6C5C3(C)C61)C42 (racemic)	100%	inactive	9	0.5	Active
C#CCN1C2C3C4CC5C6C4C2C6(C)C1(O)C53 (racemic)	67%	10.8%	9		
C#CCN1C2C3C4CC5C6C4C2C6C1(O)C53 (racemic)	93%	5.83%	9		Active
C#CCNC12OC3C4C5CC(C6C5C3(C)C61)C42 (racemic)	97%	11.7%	9		Active
C#CCNC12OC3C4C5CC(C6C5C3C61)C42 (racemic)	88%	inactive	9		
OC1(C#Cc2ccccc2)C2C3CC4C5C3CC2C5C41 (racemic)	98%	73.3%	9	2.8	Active
